Mdm2 ligase inh: Mdm2 E3 ligase (human) inhibition; Q00987; cell-based MDM2 ubiquitination luciferase reporter, 2 h; 0 = plate control, 100 = twice control, blank-subtracted; signal enhancement, % at 5 µM; hit rate 0.11% among 210,000; AID 1230;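 active = signal enhancement of 30% or more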;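 note: luminescence tracks abundance of the self-degrading MDM2-luciferase fusion protein; higher signal means inhibition of MDM2 E3 ligase activity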
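Timing – 2 h compound exposure at 37 °C · Assay system – mammalian cells stably expressing self-ubiquitinating, self-degrading MDM2 E3–luciferase fusion · Amount – 2000 cells seeded into each well · Measure – % luminescence enhancement versus blank-corrected plate control mean · Measured by – SteadyLite luminescence, 15 min reagent step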
S1P3 antag: S1P3 (human) receptor antagonism; Q99500; CHO S1P3 NFAT-BLA reporter, FRET fluorescence, antagonist mode; inhibition, % at 4.98 µM; hit rate 0.27% among 170,000; AID 485;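 active = inhibition above the plate cutoff, the mean inhibition of test wells on that plate plus 3 SD, cut at about 28% in these data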;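 note: cells challenged with S1P at its EC80 of 0.8 µM; blue over green emission ratio from cleaved BLA substrate after 4 h stimulation; 0% = S1P-stimulated wells and 100% = unstimulated DMSO-only wells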
Target sequence (Q99500 whole entry, looked up): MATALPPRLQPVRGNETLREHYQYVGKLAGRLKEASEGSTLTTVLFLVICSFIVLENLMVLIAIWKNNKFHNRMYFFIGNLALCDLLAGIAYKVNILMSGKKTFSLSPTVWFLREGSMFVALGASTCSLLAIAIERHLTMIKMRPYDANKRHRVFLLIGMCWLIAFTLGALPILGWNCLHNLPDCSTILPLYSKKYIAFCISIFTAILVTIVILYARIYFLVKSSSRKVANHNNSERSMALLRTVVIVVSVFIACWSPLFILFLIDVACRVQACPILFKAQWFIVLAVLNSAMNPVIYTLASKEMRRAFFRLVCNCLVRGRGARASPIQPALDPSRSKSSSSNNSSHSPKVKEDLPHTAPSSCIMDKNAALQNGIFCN
Lmaj promast: reduces viability of Leishmania major promastigotes; resazurin fluorescence viability; AID 1063; inhibition, % at 10 µM; hit rate 9% among 200,000; in the data active = inhibition above about 50%;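 note: promastigotes grown with compound for 44 hours at 28 °C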
S1P4 agonist: agonists of human S1P4 receptor | O95977 | S1P4-expressing cell line, agonist reporter assay | activation, % at 4.98 µM | hit rate 0.35% among 220,000; in the data active = activation above about 11%;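 note: 0% = DMSO vehicle and 100% = reference agonist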
S1P4 antagonist: blocks the human S1P4 receptor. hit rate 0.26% among 220,000. O95977. S1P4-expressing cells, antagonist mode, reporter read-out. inhibition, % at 4.98 µM. AID 1510; in the data active = inhibition above about 29%;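 note: 0% = wells stimulated with agonist and 100% = vehicle wells without agonist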
Active calls of the source: *; / = no result shown. The full list was thinned out, with hits kept by preference.

SMILES	Mdm2 ligase inh	S1P3 antag	Lmaj promast	S1P4 agonist	S1P4 antagonist
O=C(CNC(=O)c1ccc(Cl)cc1)NCC(F)(F)F	1.7	-14.8	55.1*	0.4	5.4
CN1CCN(C(=S)c2cn(Cc3ccc(F)cc3)c3ccccc23)CC1	5.1	-8.8	51.4*	0.5	-9.3
CCCN(CCC)CCCNC(=S)Nc1ccc2nc(N3CCN(C)CC3)cc(C)c2c1	-6.2	7.6	65.0*	-0.6	-2.6
O=C1/C(=C\c2ccncc2)SC(=S)N1C1CCCCC1	-13.1	9.7	65.2*	0.4	1.5
O=C(C1=C[C@@H](c2ccc(Br)cc2)C[C@@H](OCCCCO)O1)N1CCN(Cc2ccc3c(c2)OCO3)CC1	/	-14.7	42.6	0.2	9.9
O=S(=O)(c1cccc2nsnc12)N1CCN(C/C=C\c2ccccc2)CC1	-11.4	/	94.3*	3.9	-52.8
Cc1ccc(CNc2ccc(O)cc2)cc1	-7.3	-17.0	98.8*	0.5	-16.4
Cc1cc(Cl)c(OCCOCCN2CCC(C)CC2)c(Br)c1	-2.0	0.5	99.2*	-2.0	-18.1
COc1ccc(-c2ncc(CN3CCC(CO)(Cc4cccc(OC)c4)CC3)cn2)cc1	-24.2	-5.8	5.8	2.2	-2.3
O=C(/C=C/c1cccc(F)c1)N(c1ccccn1)C1CCCCC1	-6.7	-14.8	-0.8	0.3	-3.6
CCCCN(C)CCC(=O)Nc1ccc(F)c(F)c1	-12.6	-5.5	-2.7	-0.6	-6.2
O=C(O)c1cccc(-c2ccc(/C=N/Nc3ccc([N+](=O)[O-])cc3)o2)c1	-6.2	13.9	/	-0.5	20.1
CC(C)(c1ccccc1)c1ccc(OCCCNCCO)cc1	-14.5	/	100.4*	1.2	-5.9
CSc1nccc(-c2nn(-c3ccc(C)cc3)ccc2=O)n1	-14.3	/	100.2*	4.0	-10.7
CCCCn1c(NC(=S)Nc2ccccc2)nc2ccccc21	-5.5	-9.8	80.0*	0.1	0.3
CCc1cccc(CC)c1NC(=S)NCCc1c(C)[nH]c2ccc(C)cc12	/	-1.0	53.4*	0.9	5.7
CCc1c(O)cc(=O)n(-c2ccccc2)c1-c1ccccc1	-5.3	-10.8	2.6	-1.0	-4.4
O=C(COc1ncnc2ccccc12)Nc1cccc([N+](=O)[O-])c1	-3.0	14.3	0.4	-2.4	-0.5
O=C(CSc1nc2ccccc2n1Cc1ccccc1Cl)N/N=C/c1ccccc1C(=O)O	-15.3	-0.6	/	1.0	11.3
CCc1ccc(-c2nc(CN3CCC(C(=O)NCCN(CC)c4ccccc4)CC3)c(C)o2)cc1	-30.3	7.0	64.7*	-1.4	3.1
COc1ccc(N2CCN(C(=O)c3ccc(CS(=O)(=O)c4ccc(OC)cc4)o3)CC2)cc1	-5.9	2.8	80.8*	-0.8	-1.9
CCN(Cc1ccccc1)S(=O)(=O)c1cc(C(=O)NC2CCCCCC2)ccc1OC	0.4	-19.4	95.1*	0.1	-2.1
COc1ccc(NC(C)c2cc(Cl)ccc2O)cc1 (stereo not given)	-13.0	63.3*	8.1	-1.8	3.3
C/C=C/c1ccc(OCCCCNCc2ccco2)c(OC)c1	-31.1	-10.6	92.6*	-1.2	-2.2
CCN(CC)c1ccc(CNc2nc3ccccc3n2CCN2CCCCC2)cc1	-22.3	-5.1	100.5*	-1.7	-3.2
SMILES	Mdm2 ligase inh	S1P3 antag	Lmaj promast	S1P4 agonist	S1P4 antagonist
S=C(N=Nc1ccccc1)NNc1ccccc1	/	-3.5	-1.6	0.9	-3.2
CC(C)CC(NC(=O)c1cccc(Cl)c1)C(=O)O (stereo not given)	-14.3	-3.7	15.5	-1.3	-8.5
COc1ccc(NC(=O)CC2SC3=NCCN3C2=O)cc1 (stereo not given)	-5.3	-13.2	-2.0	-2.0	13.4
CCCc1nc(NC(=O)c2ccccc2)nc(NC(=O)c2ccccc2)n1	-1.5	-3.4	/	-0.6	-3.8
Cc1ccc(-n2c3nc(=O)[nH]c(=O)c-3cc3cc([N+](=O)[O-])ccc32)cc1C	1.5	-16.5	94.1*	0.1	1.8
O=C1c2[nH]nc(-c3ccccc3O)c2C(c2cccc(Cl)c2)N1CC1CCCO1 (stereo not given)	6.5	13.6	32.0	1.1	-1.1
CC(=O)c1cn(-c2ccc(Cl)cc2)c(=O)n(Cc2ccc(F)cc2)c1=O	-4.4	-8.2	2.5	-0.8	3.0
COc1ccc(OC)c2c(C)cc(N3CCCN(C)CC3)nc12	-8.5	/	7.7	3.8	-2.5
Cc1ccccc1CC1(CO)CCCN(Cc2nc(-c3cccs3)oc2C)C1 (stereo not given)	-9.6	4.3	54.8*	2.1	-18.4

From PubChem BioAssay
